ChEMBL document CHEMBL3860028, “Bioactive Phenanthrene and Bibenzyl Derivatives from the Stems of Dendrobium nobile” (J Nat Prod, 2016)
pIC50: −log10 of the molar value. Converted amounts (≈) assume the structure as drawn.

Experiments:
[1] = Cytotoxicity against human A549 cells assessed as decrease in cell viability after 6 days by MTT assay; format: functional, cell-based; details: A549, 144 h
Method in brief: (§1)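 Cell lines from College of Pharmacy, Hebei University, grown in DMEM with 5% fetal bovine serum at 37 °C under 5% CO2. Viability read by MTT method, IC50 values derived. Epirubicin served as positive control.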

[2] = Antifungal activity against Diaporthe medusaea nitschke after 4 to 14 days by serial dilution method; format: functional; details: Diaporthe rudis
Method in brief: (§2)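 Fungal strains kept on potato dextrose agar. Antifungal activity tested following NCCLS recommendations, with MIC values as the read-out. Prochloraz served as positive control.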

[3] = Antifungal activity against Pestallozzia theae after 4 to 14 days by serial dilution method; format: functional; method in brief: as §2
Alternaria brassicicola = test: Antifungal activity against Alternaria brassicicola after 4 to 14 days by serial dilution method; format: functional; method in brief: as §2
Alternaria citri = test: Antifungal activity against Alternaria citri after 4 to 14 days by serial dilution method; format: functional
Method in brief: (§3)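 Fungus maintained on potato dextrose agar. Antifungal activity determined as MIC following NCCLS (National […] for Clinical Laboratory Standards) recommendations, with prochloraz as the reference antifungal.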

Colletotrichum truncatum = test: Antifungal activity against Colletotrichum capsici after 4 to 14 days by serial dilution method; format: functional; method in brief: as §2
[4] = Antifungal activity against Ceratocystis paradoxa moreau after 4 to 14 days by serial dilution method; format: functional; details: Thielaviopsis; method in brief: as §2
[5] = Antifungal activity against Phytophthora parasitica var. nicotianae after 4 to 14 days by serial dilution method; format: functional; method in brief: as §2
[6] = Antifungal activity against Exserohilum turcicum after 4 to 14 days by serial dilution method; format: functional; details: Setosphaeria turcica; method in brief: as §2
[7] = Cytotoxicity against human HeLa cells assessed as decrease in cell viability after 6 days by MTT assay; format: functional, cell-based; details: 144 h; method in brief: as §1
[8] = Antifungal activity against Bipolaris oryzae after 4 to 14 days by serial dilution method; format: functional; method in brief: as §3
[9] = Cytotoxicity against human MCF7 cells assessed as decrease in cell viability after 6 days by MTT assay; format: functional, cell-based; details: MCF7, 144 h; method in brief: as §1

Row | SMILES | pIC50 [1] | MIC [2] [µM] | MIC [3] [µM] | MIC (Alternaria brassicicola) [µM] | MIC (Alternaria citri) [µM] | MIC (Colletotrichum truncatum) [µM] | MIC [4] [µM] | MIC [5] [µM] | MIC [6] [µM] | pIC50 [7] | MIC [8] [µM] | pIC50 [9]
1 | COc1cc(O)cc2c1-c1c(O)cccc1CC2 [HIRCINOL] | < 5.00 | > 400 | > 400 | > 400 | > 400 | > 400 | > 400 | > 400 | > 400 | < 5.00 | > 400 | < 5.00
2 | COc1cc2c(c(O)c1OC)-c1ccc(O)cc1CC2 [EPHEMERANTHOL A] | < 5.00 | > 400 | > 400 | > 400 | > 400 | > 400 | > 400 | > 400 | > 400 | < 5.00 | > 400 | < 5.00
3 | COc1c(O)cc2c(c1OC)-c1ccc(O)cc1CC2 [ERIANTHRIDIN] | < 5.00 | > 400 | > 400 | > 400 | > 400 | > 400 | > 400 | > 400 | > 400 | < 5.00 | > 400 | < 5.00
4 | COc1cc(O)cc(CCc2ccc(O)c(OC)c2)c1 [GIGANTOL] | < 5.00 | 91.2 (≈ 25 µg/mL) | 91.2 (≈ 25 µg/mL) | 182 (≈ 50 µg/mL) | 91.2 (≈ 25 µg/mL) | 91.2 (≈ 25 µg/mL) | 91.2 (≈ 25 µg/mL) | 365 (≈ 100 µg/mL) | 182 (≈ 50 µg/mL) | < 5.00 | 182 (≈ 50 µg/mL) | < 5.00
5 | COc1cc(O)c2c(c1-c1c(OC)cc(O)c3c1CCc1cc(O)ccc1-3)CCc1cc(O)ccc1-2 | < 5.00 | > 400 | > 400 | > 400 | > 400 | > 400 | > 400 | > 400 | > 400 | < 5.00 | > 400 | < 5.00
6 | COc1cc(O)cc2ccc3cccc(O)c3c12 [MOSCATIN] | < 5.00 | > 400 | > 400 | > 400 | > 400 | > 400 | > 400 | > 400 | > 400 | < 5.00 | > 400 | < 5.00
7 | Oc1cccc(CCc2cc(O)cc(O)c2)c1 | < 5.00 | 217 (≈ 50.1 µg/mL) | 217 (≈ 50.1 µg/mL) | > 400 | 109 (≈ 25 µg/mL) | 109 (≈ 25 µg/mL) | 109 (≈ 25 µg/mL) | 218 (≈ 50.1 µg/mL) | 109 (≈ 25 µg/mL) | < 5.00 | 109 (≈ 25 µg/mL) | < 5.00
8 | COc1cc(O)c2c(c1)CCc1cc(Oc3cc(OC)c(O)c4c3CCc3cc(O)ccc3-4)ccc1-2 | < 5.00 | > 400 | > 400 | > 400 | > 400 | > 400 | > 400 | > 400 | > 400 | < 5.00 | > 400 | < 5.00
